Assay results as given in ChEMBL document CHEMBL3259807, “Structure-activity relationships of pyrazole derivatives as potential therapeutics for immune thrombocytopenias” (Bioorg Med Chem, 2014).

Experiments:
[1] = Basic dissociation constant, pKa of the compound at 10 mM; assay type: physicochemical
[2] = Distribution coefficient, log D of the compound at 10 mM at pH 7.4 by pH-metric method; assay type: physicochemical; conditions: octanol/water
PBMC [3] = assay: Inhibition of human PBMC-induced phagocytosis of antibody-opsonized RBC at 5 uM incubated for 1 hr prior to RBC addition measured after 2 hrs by phase-contrast microscopy; assay type: functional
Procedure, shortened: (§1)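 Ficoll-isolated human PBMC cultured overnight (10% FBS, 37 °C, 5% CO2). 7×10^5 cells adhered 1 h on chamber slides, then non-adherent cells removed. Compound or IVIg was added for 1 h, media aspirated, and anti-D-opsonized human R2R2 RBCs added for 2 h. Slides were methanol-fixed and read by phase-contrast, counting ≥100 monocytes for the phagocytosis index. Results are normalized to vehicle (100% phagocytosis). Screen at 5 µM; titration 0.5–100 µM.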

PBMC [4] = assay: Induction of apoptosis in human PBMC assessed as apoptotic index at 10 uM after 1 hr by Annexin V/propidium iodide staining-based FACS analysis relative to IVIg; assay type: cell-based; conditions: in the assay text read “relative to vehicle” for “relative to IVIg”
Procedure, shortened: (§2)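 Ficoll-isolated human PBMC cultured overnight in 10% FBS medium, 37 °C, 5% CO2. After 1 h adherence, non-adherent cells removed, and the rest were exposed to compound at 10 and 100 µM for 1 h. Cells were then scraped and stained with Annexin V-APC plus PI (1 µg/mL) for flow cytometry. AI = fold increase in % apoptotic cells (Annexin V+ and Annexin V+/PI+) over vehicle.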

PBMC [5] = assay: Induction of apoptosis in human PBMC assessed as apoptotic index at 100 uM after 1 hr by Annexin V/propidium iodide staining-based FACS analysis relative to IVIg; assay type: cell-based; conditions: in the assay text read “relative to vehicle” for “relative to IVIg”; procedure, shortened: as §2
[6] = Acidic dissociation constant, pKa of the compound at 10 mM; assay type: physicochemical
PBMC [7] = assay: Inhibition of human PBMC-induced phagocytosis of antibody-opsonized RBC incubated for 1 hr prior to RBC addition measured after 2 hrs by phase-contrast microscopy; assay type: functional, cell-based; procedure, shortened: as §1

Compound	pKa at 10000 µM [1]	logD at 10000 µM [2]	pKa at 10000 µM [6]	inhibition at 5 µM (PBMC [3]) [%]	Ratio (PBMC [4])	Ratio (PBMC [5])	IC50 (PBMC [7]) [µM]
Cc1cc(CNCc2cc(C)nn2-c2ccccc2)n(-c2ccccc2)n1	2.2	5		20	1.1	0.9	
Cc1nn(-c2ccccc2)c(SSc2c(C(=O)c3ccccc3)c(C)nn2-c2ccccc2)c1C(=O)c1ccccc1	3.2	8		32	0.8	1	
Cc1cc(Oc2c(N)c(C)nn2-c2ccccc2)n(-c2ccccc2)n1	3.4	4		2	1.2	1	
Cc1cc(OCC2CCCN2Cc2ccccc2)n(-c2ccccc2)n1 (stereo unspecified)	2.4	4.5		15	1.1	0.9	
Cc1cc(CCc2cc(C)nn2-c2ccccc2)n(-c2ccccc2)n1	2.5	1.3		14	1	0.9	
Cc1nn(-c2ccccc2)c(S)c1C(=O)c1ccccc1	2.9	-0.3	10.3	0	2	1.6	
Cc1cc(SSc2cc(C)nn2-c2ccccc2)n(-c2ccccc2)n1	4.8	3.2		45	1	5.4	
Cc1cc(OCCOc2cc(C)nn2-c2ccccc2)n(-c2ccccc2)n1	2.2	-1.6		4	1	1	
Cc1nn(-c2ccccc2)c(S)c1C(=O)c1ccno1							250

The next lines start with results.

pKa at 10000 µM [1]	logD at 10000 µM [2]	pKa at 10000 µM [6]	Compound	inhibition at 5 µM (PBMC [3]) [%]	Ratio (PBMC [4])	Ratio (PBMC [5])	IC50 (PBMC [7]) [µM]
2	3.7		Cc1cc(COc2cc(C)nn2-c2ccc([N+](=O)[O-])cc2)n(-c2ccccc2)n1	16	0.8	0.8	
2.3	4.3	8.4	Cc1cc(O)n(Cc2cc(C)nn2-c2ccccc2)n1	58	1.2	1.3	14
2.7	2.2		Cc1cc(COc2cc(C)nn2-c2ccccc2)n(-c2ccccc2)n1	16	1.1	0.9	
3.6	4.3		Cc1cc(OCc2cc(C)nn2-c2ccccc2)n(CC2CCCCC2)n1	45	1	1.1	
2.4	2.9	12.5	Cc1cc(OCc2cc(C)nn2-c2ccccc2)[nH]n1	6	1	1	
2.5	5		Cc1cc(OCc2cc(C)nn2-c2ccccc2)n(CCN)n1	33	1.1	1	
7.3	1.2	3.4	Cc1cc(OCc2cc(C)nn2-c2ccccc2)n(CC(=O)O)n1	10	1.1	1.2	
2.7	1.7		Cc1cc(COc2cc(C)nn2C2CCCC2)n(-c2ccccc2)n1	17	0.9	1.2	
2.1	5.3		Cc1cc(COc2cc(C)nn2-c2ccccc2)n(Cc2ccccc2)n1	0	1.1	1	
